Data on 55 sequences can be found in the array DNA melting data of Ke et al. (doi:10.1101/2024.01.08.574731).

The nature of data set [1]: folding enthalpy; higher = less favourable; fluorescence melt of hairpins on a sequencing array, two-state fit. The conditions noted are these: sodium 0.088 M. The gist of the method: (§1)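 Bootstrapped two-state fits yielded melting temperature and folding enthalpy for library hairpins. Cy3 fluorescence, with annealed Cy3 and quencher oligos, was imaged on a sequenced MiSeq flow cell in 50 mM Na-HEPES pH 8.0, 25 mM NaCl in 2.5 °C steps up to 60 °C, and normalised to pre-quench Cy3 and to control constructs. Four replicates were combined by inverse variance, and fitted temperatures were raised by 9.35 °C to match UV melts.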

A short description of data set [2]: melting temperature; fluorescence melt of hairpins on a sequencing array, two-state fit, raised by 9.35 °C to match UV melts. Particulars: sodium 0.088 M. A digest of the protocol:
as §1

For the sequence GTTCTTCGAAAGAACAAC (((.(((....))).))), the folding enthalpy in data set [1] was -14.9 kcal/mol. Also, the Tm in data set [2] stood at 32 °C.

For the sequence GTTCTTGGAAACAAGAAC (((((((....))))))), in data set [1], the folding enthalpy is -41.7 kcal/mol. Further, in data set [2], the Tm came out at 55.5 °C.

As for GTTGAAGAAATTCAAC ((((((....)))))), the folding enthalpy in data set [1] was -27.1 kcal/mol. Further, the Tm in data set [2] is 45.8 °C.

In the case of GTTGAAGGAAACCTCAAC (((((.(....).))))), in data set [1], the folding enthalpy was -31 kcal/mol. The Tm in data set [2] worked out at 36 °C.

With GTTGACCCGAAAGGGAAC (((..(((....)))))), in data set [1], the folding enthalpy is -14.3 kcal/mol. For the same sequence, in data set [2], the Tm is 37.8 °C.

Regarding GTTGACCGAAAGGTAAAC (((.(((....))).))), the folding enthalpy in data set [1] was -30.7 kcal/mol. Moreover, the Tm in data set [2] stood at 48.7 °C.

As to GTTGACCGAAAGGTTAAC (((.(((....))).))), the folding enthalpy in data set [1] is -33.7 kcal/mol. In data set [2], the Tm is 53.1 °C.

On to GTTGACGAAAGTCCAAAC ((((((....)))..))), for which, in data set [1], the folding enthalpy was -9.18 kcal/mol. Also, the Tm in data set [2] worked out at 24.3 °C.

Take GTTGAGCGAAAGCTGAAC (((.(((....))).))): in data set [1], the folding enthalpy is -23.9 kcal/mol. Moreover, the Tm in data set [2] was determined as 46.2 °C.

Take GTTGAGCGAAAGCTTAAC (((.(((....))).))): in data set [1], the folding enthalpy was -26.4 kcal/mol. Moreover, the Tm in data set [2] came to 52.4 °C.

Regarding GTTGAGGAAACTCAAC ((((((....)))))), the folding enthalpy in data set [1] was -32.2 kcal/mol. Also, the Tm in data set [2] amounted to 53.4 °C.

For the sequence GTTGAGGCGAAAGCCAAC (((..(((....)))))), the folding enthalpy in data set [1] was -14.6 kcal/mol. The Tm in data set [2] was found to be 40.7 °C.

With GTTGAGGGAAACCTCGAC ((.((((....)))).)), the folding enthalpy in data set [1] was -29.5 kcal/mol. In addition, the Tm in data set [2] was 49.8 °C.

For the sequence GTTGATACGAAAGTAAAC (((..(((....)))))), the folding enthalpy in data set [1] is -8.92 kcal/mol. Besides, the Tm in data set [2] worked out at 25.8 °C.

For the sequence GTTGATCGAAAGATAAAC (((.(((....))).))), the folding enthalpy in data set [1] is -25.1 kcal/mol. Also, the Tm in data set [2] was 40 °C.

As to GTTGATGGAAACATTGAC ((..(((....)))..)), the folding enthalpy in data set [1] is -13.7 kcal/mol. In data set [2], the Tm came to 29.5 °C.

For GTTGATGGAAACGTCAAC (((((.(....).))))), the folding enthalpy in data set [1] was -42.9 kcal/mol. Also, the Tm in data set [2] came to 47.1 °C.

As for GTTGCAGGAAACTGTAGC (.(.(((....))).).), in data set [1], the folding enthalpy was -19.9 kcal/mol. In addition, the Tm in data set [2] is 32.6 °C.

Regarding GTTGCCCCGAAAGGGAAC (((..(((....)))))), in data set [1], the folding enthalpy was -14.2 kcal/mol. The Tm in data set [2] was determined as 39.2 °C.

GTTGCCCGAAAGGGAAC (((.(((....)))))): in data set [1], the folding enthalpy is -15.6 kcal/mol. The Tm in data set [2] was 47.6 °C.

Take GTTGCCCGAAAGGGGAAC (((.(((....))).))): in data set [1], the folding enthalpy was -34.2 kcal/mol. Moreover, the Tm in data set [2] was found to be 62.1 °C.

GTTGCCCGAAAGGGTAAC (((.(((....))).))): the folding enthalpy in data set [1] was -31.6 kcal/mol. Moreover, the Tm in data set [2] came to 60.9 °C.

Regarding GTTGCCGAAAGGCGAAC ((((((....))).))), the folding enthalpy in data set [1] was -13.8 kcal/mol. In data set [2], the Tm is 50.3 °C.

Regarding GTTGCCGGAAACGGTGAC ((..(((....)))..)), in data set [1], the folding enthalpy is -22.8 kcal/mol. Besides, the Tm in data set [2] was determined as 47.8 °C.

GTTGCGGGAAACCGTAGC (.(.(((....))).).): the folding enthalpy in data set [1] is -24.5 kcal/mol. The Tm in data set [2] came to 36.1 °C.

For GTTGCGGGAAACTGCGAC ((.((.(....).)).)), the folding enthalpy in data set [1] was -11 kcal/mol. Also, the Tm in data set [2] stood at 38 °C.

With GTTGCTGGAAACAACAAC ((((.((....)).)))), the folding enthalpy in data set [1] was -29.2 kcal/mol. Moreover, in data set [2], the Tm turned out to be 38.8 °C.

As to GTTGCTGGAAACAGCAAC (((((((....))))))), the folding enthalpy in data set [1] was -62.8 kcal/mol. In data set [2], the Tm came out at 65.8 °C.

For GTTGGAGGAAACTCCGAC ((.((((....)))).)), the folding enthalpy in data set [1] was -40.7 kcal/mol. Also, in data set [2], the Tm was 52.8 °C.

Turning to GTTGGAGGAAACTCTAAC (((.(((....))).))), in data set [1], the folding enthalpy is -27.1 kcal/mol. For the same sequence, the Tm in data set [2] is 39.9 °C.

GTTGGCGAAAGCCAGAAC ((((((....)))..))): the folding enthalpy in data set [1] was -8.8 kcal/mol. Besides, the Tm in data set [2] was determined as 35.1 °C.

With GTTGGCGAAAGCCCAAC ((((((....))).))), the folding enthalpy in data set [1] was -16.3 kcal/mol. For the same sequence, the Tm in data set [2] was 50.7 °C.

With GTTGGCGGAAACGTCAAC ((((.((....)).)))), the folding enthalpy in data set [1] was -36.7 kcal/mol. The Tm in data set [2] is 56.8 °C.

As to GTTGGGCGAAAGCCGAAC (((.(((....))).))), the folding enthalpy in data set [1] was -19.5 kcal/mol. Moreover, in data set [2], the Tm was 53.2 °C.

Turning to GTTGGGGAAACCCAAC ((((((....)))))), in data set [1], the folding enthalpy was -36.8 kcal/mol. Moreover, the Tm in data set [2] turned out to be 60 °C.

For the sequence GTTGGGGGAAACCCCAGC (.(((((....))))).), in data set [1], the folding enthalpy is -17.3 kcal/mol. Also, the Tm in data set [2] was 49.8 °C.

On to GTTGGTGGAAACATCAGC (.((.((....)).)).), for which the folding enthalpy in data set [1] is -18.8 kcal/mol. For the same sequence, the Tm in data set [2] came out at 31.4 °C.

As for GTTGTACGAAAGTATAAC (((.(((....))).))), the folding enthalpy in data set [1] was -26.9 kcal/mol. Further, the Tm in data set [2] turned out to be 47.6 °C.

Take GTTGTAGGAAACTACAGC (.(((((....))))).): the folding enthalpy in data set [1] is -25.8 kcal/mol. Besides, the Tm in data set [2] came out at 42 °C.

As for GTTGTCCGAAAGGAAAC (((.(((....)))))), the folding enthalpy in data set [1] is -20.4 kcal/mol. For the same sequence, in data set [2], the Tm came to 37.8 °C.

Take GTTGTCGAAAGACAAAC ((((((....))).))): the folding enthalpy in data set [1] was -14.2 kcal/mol. In addition, in data set [2], the Tm worked out at 48.9 °C.

Take GTTGTCGAAAGACCGAAC ((((((....)))..))): in data set [1], the folding enthalpy was -11.3 kcal/mol. Further, the Tm in data set [2] turned out to be 28.8 °C.

In the case of GTTGTCGAAAGACGAAAC ((((((....)))..))), the folding enthalpy in data set [1] is -9.08 kcal/mol. For the same sequence, the Tm in data set [2] is 29.1 °C.

On to GTTGTCGAAAGACTCAAC ((((((....)))..))), for which, in data set [1], the folding enthalpy is -11.7 kcal/mol. The Tm in data set [2] turned out to be 27.7 °C.

Take GTTGTCGGAAACGATGAC ((..(((....)))..)): in data set [1], the folding enthalpy was -16 kcal/mol. In addition, the Tm in data set [2] stood at 40.4 °C.

With GTTGTGCCGAAAGGCAAC (((..(((....)))))), in data set [1], the folding enthalpy is -19.6 kcal/mol. Also, the Tm in data set [2] came to 53 °C.

Regarding GTTGTGGCGAAAGCCAAC (((..(((....)))))), the folding enthalpy in data set [1] is -18.3 kcal/mol. Besides, the Tm in data set [2] was found to be 53.7 °C.

As for GTTGTGGGAAACCACAAC (((((((....))))))), the folding enthalpy in data set [1] is -46 kcal/mol. Also, the Tm in data set [2] is 63.1 °C.

Turning to GTTGTGGGAAACCACGAC ((.((((....)))).)), the folding enthalpy in data set [1] is -30.8 kcal/mol. Besides, the Tm in data set [2] was determined as 52.7 °C.

For GTTGTGGGAAACCGTAAC (((..((....))..))), the folding enthalpy in data set [1] is -13 kcal/mol. For the same sequence, the Tm in data set [2] worked out at 29.2 °C.

With GTTGTTCCGAAAGGAAAC (((..(((....)))))), in data set [1], the folding enthalpy was -20.5 kcal/mol. The Tm in data set [2] was determined as 49.1 °C.

As for GTTGTTCGAAAGAATAAC (((.(((....))).))), the folding enthalpy in data set [1] was -31.6 kcal/mol. In addition, in data set [2], the Tm worked out at 45.6 °C.

Regarding GTTGTTGAAAAACAAC ((((((....)))))), the folding enthalpy in data set [1] was -38.2 kcal/mol. Further, in data set [2], the Tm is 51.9 °C.

For GTTGTTGCGAAAGCAAAC (((..(((....)))))), in data set [1], the folding enthalpy was -21.7 kcal/mol. In data set [2], the Tm worked out at 53.1 °C.

As to GTTGTTGGAAACAACAGC (.(((((....))))).), the folding enthalpy in data set [1] was -13.2 kcal/mol. In addition, in data set [2], the Tm turned out to be 52.8 °C.
